Measured values published in PubChem BioAssay.
Active and inactive are the calls of the source.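 The calls were made as follows, unless noted: active = inhibition above 20% together with a positive visual image hit; inconclusive = visual image hit but inhibition not above 20%; inactive = no visual image hit.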

Legend:
[1] = inhibitors of TNFa-induced NFkB p65 translocation, primary screen, imaging, HUVEC, MLSMR starter and 10KST1 sets (AID 438); conditions: HUVEC TNFa-induced p65 nuclear translocation; cell count: measured here: nuclei count (cytotoxicity indicator), at 2.08 µM; inhibition: at 2 µM, stronger effect = higher value, 0% TNFa-plus-vehicle, 100% no-TNFa wells;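 also: compound added about 3h40 before a 20 min TNFalpha stimulation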;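 as to inhibition: signal is the nuclear over cytoplasmic p65 intensity ratio per well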
[2] = reduction of polyQ htt aggregates in cells – imaging, exon1htt(103Q)mCFP cells, high-content imaging, primary screen (AID 483;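 active = visual image review flags a hit and inhibition of aggregation exceeds 20%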;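 also: compound exposure lasted 3 days before fixation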;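 as to nuclei count: percent of the per-plate median nuclei count of sample wells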); conditions: exon1htt(103Q)mCFP cell line, aggregate imaging, at 2 µM; inhibition of aggregation: stronger effect = higher value; nuclei count: measured here: cell count, toxicity
[3] = endothelial E-selectin expression blockers – imaging, HUVEC, immunofluorescence, MLSMR starter and 10KST1 sets, primary screen (AID 487;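 active = visually confirmed hit in the image check and inhibition above 20%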;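 as to inhibition: signal is fraction of cell area covered by stained E-selectin grains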;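 as to nuclei count: 100% = median nuclei count of all wells on the same plate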); conditions: HUVEC TNFalpha-induced E-selectin immunofluorescence imaging, at 2 µM; inhibition: stronger effect = higher value; nuclei count: measured here: cell number, toxicity
[4] = biological target: Voltage-gated potassium channel subunit beta-2 (Rattus norvegicus) (UniProt P62483); assay: inhibitors of rat Kvbeta2 reductase activity – biochemical, NADPH fluorescence, primary screen (AID 622;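 active = fluorescence slope higher than the sample average by over 3 SD, cut at about -0.22 in these data, passing the limit was not always enough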;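 also: slope of raw intensity against log time taken from 70 to 1610 s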); conditions: recombinant KvBeta, 4-cyanobenzaldehyde reduction, at 10 µM, stronger effect = higher value
Chain of Voltage-gated potassium channel subunit beta-2 (Rattus norvegicus) (P62483 whole entry, looked up): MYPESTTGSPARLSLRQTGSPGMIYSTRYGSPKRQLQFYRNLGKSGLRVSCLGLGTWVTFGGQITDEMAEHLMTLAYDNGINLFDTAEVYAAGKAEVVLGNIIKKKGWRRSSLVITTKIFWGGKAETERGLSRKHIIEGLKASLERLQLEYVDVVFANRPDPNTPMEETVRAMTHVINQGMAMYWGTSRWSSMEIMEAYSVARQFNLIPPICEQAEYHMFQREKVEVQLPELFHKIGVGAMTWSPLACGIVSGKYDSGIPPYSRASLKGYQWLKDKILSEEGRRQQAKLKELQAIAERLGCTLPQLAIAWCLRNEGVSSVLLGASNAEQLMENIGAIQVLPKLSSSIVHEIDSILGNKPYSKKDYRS

[5] = biological target: Voltage-gated potassium channel subunit beta-2 (Rattus norvegicus) (UniProt P62483); assay: enhancers of rat Kvbeta2 NADPH turnover – biochemical, NADPH fluorescence, primary screen (AID 623;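 active = NADPH fluorescence slope more negative than the mean of all samples by about 3 SD, 99.7% confidence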;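 also: fluorescence intensity change per second fitted from 20 to 320 s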); conditions: Recombinant KvBeta, NADPH fluorescence decrease slope, 10 min; at 10 µM; stronger effect = lower value
[6] = biological target: Muscarinic acetylcholine receptor M4 (Homo sapiens) (UniProt P08173); assay: M4-linked GIRK flux change, two-sided – cell-based, HEK293 M4/GIRK, thallium flux, BTC-AM, M4 allosteric agonist project, primary screen (AID 625;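 active = fluorescence slope after compound addition differing from the mean of all tested samples at 99.7% confidence, mostly higher but some lower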;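 also: thallium influx through GIRK channels coupled to M4 in HEK293 cells with BTC-AM dye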); conditions: at 10 µM, actives lie on both sides
Chain of Muscarinic acetylcholine receptor M4 (Homo sapiens) (P08173 whole entry, looked up): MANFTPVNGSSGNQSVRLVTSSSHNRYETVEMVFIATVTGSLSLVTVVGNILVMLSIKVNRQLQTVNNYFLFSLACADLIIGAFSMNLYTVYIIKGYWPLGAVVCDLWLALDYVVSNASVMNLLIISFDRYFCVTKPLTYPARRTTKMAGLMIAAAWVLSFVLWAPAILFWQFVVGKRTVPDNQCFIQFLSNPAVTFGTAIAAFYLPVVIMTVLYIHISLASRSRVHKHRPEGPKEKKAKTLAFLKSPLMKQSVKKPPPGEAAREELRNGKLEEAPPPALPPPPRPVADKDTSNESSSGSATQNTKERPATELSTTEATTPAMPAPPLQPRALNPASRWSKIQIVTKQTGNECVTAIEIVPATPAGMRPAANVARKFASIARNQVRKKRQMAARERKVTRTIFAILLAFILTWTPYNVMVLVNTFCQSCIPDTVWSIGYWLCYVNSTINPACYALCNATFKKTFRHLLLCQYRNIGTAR
Summary of the method: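 System: HEK293 cells with M4 receptor and GIRK channels | Incubation: Cells overnight at 37 °C, BTC-AM loading 1 h, reads 2 min total | Technique: Kinetic BTC-AM fluorescence sampled at 1 Hz, 10 s pre-addition baseline | Measure: Post-addition slope, 15–24 s, of baseline-normalized fluorescence | Control set: Carbachol positive, DMSO negative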

[7] = blockers of RIG-like receptor reporter activation – cell-based, Sendai virus stimulus, luciferase, 10K MLSCN set, TLR/RLR signaling modifier project, primary screen (AID 602276;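 active = inhibition at or above 50% at 10 µM; inactive = inhibition below 50%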;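 also: firefly luciferase from ISG56 promoter only with Renilla not read in this screen; 0% = Sendai virus plus DMSO and 100% = medium plus DMSO without virus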); conditions: HEK293 RL24 IRF3 luciferase reporter, at 10 µM, stronger effect = higher value
[8] = TLR3 IRF3 reporter activation blockers – cell-based, poly I:C stimulus, luciferase, 10K MLSCN set, primary screen (AID 602277;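 active = inhibition of the reporter signal at or above 50%; inactive = inhibition below 50%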); conditions: HEK293-TLR3 RL24 IRF3 luciferase reporter, at 10 µM, stronger effect = higher value

Row | SMILES | cell count [1] | inhibition [1] | inhibition of aggregation [2] | nuclei count [2] [%] | inhibition [3] | nuclei count [3] [%] | fluorescence slope [4] | NADPH fluorescence slope [5] | fluorescence slope [6] | inhibition [7] | inhibition [8]
1 | CCCCN(Cc1cc2cc(OC)ccc2[nH]c1=O)C(=O)COc1ccccc1 | 348 | 4.3% (inactive) | -1.9% (inactive) | 117 | -53.3% (inactive) | 125 | -0.505 (inactive) | -5e-05 (inactive) | 0.00376 (inactive) | 7.27% (inactive) | 13.1% (inactive)
2 | COC(=O)c1ccc(CNC(=O)COc2ccccc2Br)o1 | 712 | -13.6% (inactive) | -7.2% (inactive) | 110 | 0.2% (inactive) | 81.7 | -0.556 (inactive) | -8.6e-06 (inactive) | 0.00463 (inactive) | 5.53% (inactive) | 1.32% (inactive)
3 | O=C(CCN1CCN(CCO)CC1)Nc1ccc(OCc2ccccc2)cc1 | 278 | 4.8% (inactive) | -5.1% (inactive) | 98.3 | -29.4% (inactive) | 105 | -0.584 (inactive) | -2.1e-05 (inactive) | 0.00748 (inactive) | -11.3% (inactive) | 0.289% (inactive)
4 | CS(=O)(=O)N(CC(=O)O)c1cccc(Cl)c1 | 358 | 9.8% (inactive) | -14.9% (inactive) | 106 | -49% (inactive) | 121 | -0.544 (inactive) | -0.00014 (inactive) | 0.00338 (inactive) | -12.6% (inactive) | -6.52% (inactive)
5 | COC(=O)C(C)Sc1nc2c(c(=O)n(C)c(=O)n2C)n1Cc1cccc(C)c1 (stereo not drawn) | 474 | 3.8% (inactive) | -2.4% (inactive) | 99.3 | -27.3% (inactive) | 117 | -0.553 (inactive) | -3.9e-05 (inactive) | 0.00598 (inactive) | 18.9% (inactive) | 26.2% (inactive)
6 | COc1ccc2c(c1)CCc1c(C(=O)N3CC4(C)CC3CC(C)(C)C4)noc1-2 (stereo not drawn) | 250 | -6.9% (inactive) | 18.9% (inactive) | 98.8 | -59% (inactive) | 104 | -0.586 (inactive) | -1.4e-05 (inactive) | 0.00924 (inactive) | 1.5% (inactive) | 10.1% (inactive)
7 | O=S(=O)(c1ccc(OCC(O)CN2CCC(Cc3ccccc3)CC2)cc1)N1CCOCC1 (stereo not drawn) | 730 | 4.8% (inactive) | -9.9% (inactive) | 120 | -22.7% (inactive) | 116 | -0.46 (inactive) | -4e-06 (inactive) | 0.00575 (inactive) | -3.87% (inactive) | 3.35% (inactive)
8 | CC(=O)N1C(=O)N(C)C2C1N(C(C)=O)C(=O)N2C (stereo not drawn) | 395 | 5.4% (inactive) | 7.3% (inactive) | 96.4 | -4.1% (inactive) | 98.6 | -0.574 (inactive) | -5e-05 (inactive) | 0.00666 (inactive) | 11.1% (inactive) | 16.5% (inactive)
9 | COc1cc(NC(=O)C2CC(c3cccc(OC)c3OC)=NO2)cc(OC)c1OC (stereo not drawn) | 711 | -12.2% (inactive) | -18.4% (inactive) | 76.9 | -176% (inactive) | 104 | -0.573 (inactive) | 2.2e-05 (inactive) | 0.0048 (inactive) | 17.4% (inactive) | -1.09% (inactive)
10 | CCOC(=O)c1c(C)oc2ccc(OCC(N)=O)cc12 | 794 | -12.1% (inactive) | -6.7% (inactive) | 36.5 | 20.4% (inactive) | 93.5 | -0.483 (inactive) | -1.6e-05 (inactive) | 0.00617 (inactive) | 5.65% (inactive) | 6.54% (inactive)
11 | [O-][n+]1c2c(nn1-c1ccccc1Cl)-c1nonc1CC2 | 593 | -26.9% (inactive) | -16.7% (inactive) | 112 | -1.8% (inactive) | 95 | -0.351 (inactive) | -7.7e-05 (inactive) | 0.00719 (inactive) | 12% (inactive) | 5.67% (inactive)
12 | COc1ccc(-n2nc(C(=O)Nc3ccc4c(c3)OCO4)c3c4ccccc4n(C)c3c2=O)cc1 | 218 | 4.3% (inactive) | -21.9% (inactive) | 47.3 | -66% (inactive) | 97.1 | -0.566 (inactive) | 4e-06 (inactive) | 0.0112 (active) | 10.3% (inactive) | 24.3% (inactive)
13 | CC(=O)Nc1ccc(NC(=O)c2ccccc2N(C)S(C)(=O)=O)cc1 | 408 | 0.5% (inactive) | -2.3% (inactive) | 111 | -46.3% (inactive) | 94.4 | -0.462 (inactive) | -5.4e-05 (inactive) | 0.00563 (inactive) | 11.7% (inactive) | 10.8% (inactive)
